# Test results from ChEMBL document CHEMBL4138215, “Discovery of caffeic acid phenethyl ester derivatives as novel myeloid differentiation protein 2 inhibitors for treatment of acute lung injury” (Eur J Med Chem, 2018).
# Active and inactive are the calls of the source. The calls are words filed in the database; no cut-off is given here.
# Assays:
# Peritoneal macrophage [1] = test: Anti-inflammatory activity in ICR mouse peritoneal macrophages assessed inhibition of LPS-induced TNF-alpha production at 10 uM preincubated for 30 to 60 mins followed by LPS stimulation measured after 24 hrs by ELISA; type: functional, cell-based
# In short: (§1)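 Primary peritoneal macrophages from thioglycollate-elicited ICR mice (3 mL i.p.), collected by PBS lavage and cultured in RPMI-1640 at 37 °C, 5% CO2. Plated at 4*10⁵ cells/well and grown 24 h. Pretreated with compound (30–60 min; screen at 10, dose-response 0.5–10), then LPS for 24 h. TNF-α in the conditioned medium measured by ELISA and expressed relative to LPS alone; DMSO as vehicle.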
# Mus musculus [2] = test: Anti-inflammatory activity in LPS-induced C57BL/6 mouse model of acute lung injury assessed as inhibition of total cell count in BALF at 15 mg/kg, ip pretreated for 30 mins followed by LPS challenge measured after 6 hrs; type: functional, organism-based; conditions: C57/BL6
# In short: (§2)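 Male C57BL/6 mice (n = 7) received 15 mg/kg i.p. in 200 µL, or vehicle, 30 min before intratracheal LPS 5 mg/kg; euthanized at 6 h. Total BALF cells counted as counts/ml. Lung MPO activity determined from absorbance change at 460 nm after a 30 min reaction and reported as U/g.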
# Mus musculus [3] = test: Anti-inflammatory activity in LPS-induced C57BL/6 mouse model of acute lung injury assessed as inhibition of TNF-alpha levels in BALF at 20 mg/kg, ip pretreated for 30 mins followed by LPS challenge measured after 6 hrs by ELISA; type: functional, organism-based; conditions: C57/BL6
# In short: (§3)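 ALI model in male C57BL/6 mice: i.p. pretreatment 30 min before intratracheal LPS (5 mg/kg), euthanasia at 6 h. BALF spun at 1000 rpm for 10 min and the supernatant kept; plasma also collected. IL-6 and TNF-α measured by ELISA as pg/ml, mean ± SEM, n = 7.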
# Mus musculus [4] = test: Anti-inflammatory activity in LPS-induced C57BL/6 mouse model of acute lung injury assessed as inhibition of IL-6 levels in BALF at 20 mg/kg, ip pretreated for 30 mins followed by LPS challenge measured after 6 hrs by ELISA; type: functional, organism-based; conditions: C57/BL6; in short: as §3
# Mus musculus [5] = test: Anti-inflammatory activity in LPS-induced C57BL/6 mouse model of acute lung injury assessed as inhibition of myeloperoxidase activity in lung tissue at 15 mg/kg, ip pretreated for 30 mins followed by LPS challenge measured after 6 hrs by H2O2 substrate based assay; type: functional, organism-based; conditions: C57/BL6; in short: as §2
# Mus musculus [6] = test: Anti-inflammatory activity in LPS-induced C57BL/6 mouse model of acute lung injury assessed as inhibition of IL-6 levels in plasma at 20 mg/kg, ip pretreated for 30 mins followed by LPS challenge measured after 6 hrs by ELISA; type: functional, organism-based; conditions: C57/BL6; in short: as §3
# Peritoneal macrophage [7] = test: Anti-inflammatory activity in ICR mouse peritoneal macrophages assessed inhibition of LPS-induced TNF-alpha production preincubated for 30 to 60 mins followed by LPS stimulation measured after 24 hrs by ELISA; type: functional, cell-based; in short: as §1
# Mus musculus [8] = test: Anti-inflammatory activity in LPS-induced C57BL/6 mouse model of acute lung injury assessed as inhibition of TNF-alpha levels in plasma at 20 mg/kg, ip pretreated for 30 mins followed by LPS challenge measured after 6 hrs by ELISA; type: functional, organism-based; conditions: C57/BL6; in short: as §3
# Peritoneal macrophage [9] = test: Anti-inflammatory activity in ICR mouse peritoneal macrophages assessed inhibition of LPS-induced TNF-alpha production at 10 uM preincubated for 30 to 60 mins followed by LPS stimulation measured after 24 hrs by ELISA relative to control; type: functional; in short: as §1
# Mus musculus [10] = test: Anti-inflammatory activity in LPS-induced C57BL/6 mouse model of acute lung injury assessed as inhibition of TNF-alpha mRNA levels in lung tissue at 20 mg/kg, ip pretreated for 30 mins followed by LPS challenge measured after 6 hrs by RT-PCR analysis; type: functional, organism-based; conditions: C57/BL6
# In short: (§4)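 Male C57BL/6 mice given i.p. pretreatment 30 min before intratracheal LPS 5 mg/kg, lungs taken at 6 h. IL-6 and TNF-α mRNA in lung tissue normalized to β-actin and expressed relative to the LPS group.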
# Mus musculus [11] = test: Anti-inflammatory activity in LPS-induced C57BL/6 mouse model of acute lung injury assessed as decrease in pulmonary congestion in lung tissue at 15 mg/kg, ip pretreated for 30 mins followed by LPS challenge measured after 6 hrs by hematoxylin and eosin staining-based light microscopic analysis; type: functional, organism-based; conditions: C57/BL6
# Mus musculus [12] = test: Anti-inflammatory activity in LPS-induced C57BL/6 mouse model of acute lung injury assessed as decrease in inflammatory infiltration in lung tissue at 15 mg/kg, ip pretreated for 30 mins followed by LPS challenge measured after 6 hrs by hematoxylin and eosin staining-based light microscopic analysis; type: functional, organism-based; conditions: C57/BL6
# Mus musculus [13] = test: Anti-inflammatory activity in LPS-induced C57BL/6 mouse model of acute lung injury assessed as decrease in CD68 production in lung tissue at 15 mg/kg, ip pretreated for 30 mins followed by LPS challenge measured after 6 hrs by immumohistochemical staining-based light microscopic analysis; type: functional, organism-based; conditions: C57/BL6
# In short: (§5)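 Male C57BL/6 mice, 18–22 g, n = 7 per group. Compound given i.p. 15 mg/kg in 200 µL, or vehicle, 30 min before intratracheal LPS 5 mg/kg; killed 6 h later. Paraffin lung sections, 5 µm, treated with H2O2, blocked in 5% BSA, then primary anti-CD68 or anti-TNF-α overnight at 4 °C. HRP secondary 2 h at 37 °C, DAB stain, light microscopy at 200×.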
# Mus musculus [14] = test: Anti-inflammatory activity in LPS-induced C57BL/6 mouse model of acute lung injury assessed as decrease in interstitial edema in lung tissue at 15 mg/kg, ip pretreated for 30 mins followed by LPS challenge measured after 6 hrs by hematoxylin and eosin staining-based light microscopic analysis; type: functional, organism-based; conditions: C57/BL6
# Mus musculus [15] = test: Anti-inflammatory activity in LPS-induced C57BL/6 mouse model of acute lung injury assessed as decrease in thicken alveolar septa at 15 mg/kg, ip pretreated for 30 mins followed by LPS challenge measured after 6 hrs by hematoxylin and eosin staining-based light microscopic analysis; type: functional, organism-based; conditions: C57/BL6
# [16] = biological target: Toll-like receptor 4 (Homo sapiens) (UniProt O00206); test: Binding affinity to TLR4 (unknown origin) by SPR analysis
# Chain of Toll-like receptor 4 (Homo sapiens) (O00206 whole entry): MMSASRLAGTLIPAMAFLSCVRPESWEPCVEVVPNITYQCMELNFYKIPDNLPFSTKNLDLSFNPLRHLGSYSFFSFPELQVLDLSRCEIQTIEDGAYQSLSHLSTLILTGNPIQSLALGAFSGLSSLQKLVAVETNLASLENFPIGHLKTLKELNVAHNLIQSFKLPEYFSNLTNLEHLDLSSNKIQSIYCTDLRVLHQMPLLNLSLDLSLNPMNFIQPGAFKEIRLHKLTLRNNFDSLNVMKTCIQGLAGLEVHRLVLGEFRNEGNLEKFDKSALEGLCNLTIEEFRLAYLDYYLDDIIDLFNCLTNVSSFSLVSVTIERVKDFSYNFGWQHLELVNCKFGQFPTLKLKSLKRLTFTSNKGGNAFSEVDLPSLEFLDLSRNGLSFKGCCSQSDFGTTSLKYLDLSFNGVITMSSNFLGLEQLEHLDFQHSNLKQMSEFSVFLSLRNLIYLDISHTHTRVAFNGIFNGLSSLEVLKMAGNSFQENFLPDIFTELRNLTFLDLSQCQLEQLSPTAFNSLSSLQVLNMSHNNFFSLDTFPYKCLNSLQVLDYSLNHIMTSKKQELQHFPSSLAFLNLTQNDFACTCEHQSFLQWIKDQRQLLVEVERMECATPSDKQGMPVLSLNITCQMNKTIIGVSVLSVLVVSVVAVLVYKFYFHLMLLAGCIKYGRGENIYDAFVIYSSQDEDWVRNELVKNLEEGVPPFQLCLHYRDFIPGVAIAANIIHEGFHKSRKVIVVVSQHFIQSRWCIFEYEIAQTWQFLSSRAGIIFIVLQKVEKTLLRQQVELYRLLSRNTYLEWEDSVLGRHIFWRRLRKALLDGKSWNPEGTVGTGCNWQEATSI
# In short: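 SPR: TLR4 protein in acetate buffer immobilized after activation with 40 mM EDC/10 mM sNHS. Compound dilutions in PBS with 0.1% SDS, 0.05% Tween-20 and 5% DMSO; first channel used as reference. Association 120 s, dissociation 120 s, 25 °C; KD derived from binding kinetics.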
# Mus musculus [17] = test: Anti-inflammatory activity in LPS-induced C57BL/6 mouse model of acute lung injury assessed as inhibition of IL-6 mRNA levels in lung tissue at 20 mg/kg, ip pretreated for 30 mins followed by LPS challenge measured after 6 hrs by RT-PCR analysis; type: functional, organism-based; conditions: C57/BL6; in short: as §4
# Mus musculus [18] = test: Anti-inflammatory activity in LPS-induced C57BL/6 mouse model of acute lung injury assessed as decrease in TNF-alpha production in lung tissue at 15 mg/kg, ip pretreated for 30 mins followed by LPS challenge measured after 6 hrs by immumohistochemical staining-based light microscopic analysis; type: functional, organism-based; conditions: C57/BL6; in short: as §5
# Mus musculus [19] = test: Anti-inflammatory activity in LPS-induced C57BL/6 mouse model of acute lung injury assessed as decrease in lung tissue destruction at 15 mg/kg, ip pretreated for 30 mins followed by LPS challenge measured after 6 hrs by hematoxylin and eosin staining-based light microscopic analysis; type: functional, organism-based; conditions: C57/BL6
Structure (SMILES),inhibition (Peritoneal macrophage [1]),other results
C=CCOc1ccc(/C=C/C(=O)NCCc2ccccc2)cc1,Active,–
O=C(/C=C/c1ccc(O)c(O)c1)OCCc1ccccc1 [CAFFEIC ACID PHENETHYL ESTER],–,inhibition (Mus musculus [2]): Active; inhibition (Mus musculus [3]): Active; inhibition (Mus musculus [4]): Active; inhibition (Mus musculus [5]): Active; inhibition (Mus musculus [6]): Active; IC50 (Peritoneal macrophage [7]): 4.31 µM; inhibition (Mus musculus [8]): Active
O=C(/C=C/c1ccc2c(c1)OCO2)NCCc1ccccc1,Active,–
COc1cc(/C=C/C(=O)NCCc2ccccc2)ccc1O,Active,–
Cc1ncsc1/C=C/C(=O)NCCc1cc2ccccc2[nH]1,inactive,–
O=C(/C=C/c1ccc(N2CCOCC2)cc1)NCCc1ccccc1,Active,–
COc1ccc(/C=C/C(=O)NCCc2ccccc2)cc1OCc1ccc(C)cc1,inactive,–
Cc1ncsc1/C=C(\C#N)C(=O)NCCc1ccccc1,Active,–
Cc1ncsc1/C=C/C(=O)NCCc1ccc(O)c(O)c1,Active,–
O=C(/C=C/c1ccc(O)cc1)NCCc1ccccc1,Active,–
O=C(/C=C/c1ccc([N+](=O)[O-])cc1)NCCc1ccccc1,inactive,–
COc1ccc(/C=C/C(=O)NCCc2ccccc2)cc1O,Active,–
O=C(/C=C/c1cccnc1)NCCc1ccccc1,Active,–
COc1ccc(/C=C/C(=O)NCCc2ccccc2)cc1OCc1ccccc1,inactive,–
Cc1ccc(/C=C/C(=O)NCCc2ccccc2)o1,Active,–
CCCCCCCCCNC(=O)/C=C/c1scnc1C,inactive,–
CCOC(=O)[C@H](Cc1ccc(O)cc1)NC(=O)/C=C/c1scnc1C,–,inhibition at 10 µM (Peritoneal macrophage [9]): 79.4%; IC50 (Peritoneal macrophage [7]): 3.19 µM; inhibition (Peritoneal macrophage [7]): Dose-dependent effect
Cc1ncsc1/C=C/C(=O)NCCc1ccccc1,–,inhibition at 10 µM (Peritoneal macrophage [9]): 67.3%
Cc1ncsc1/C=C/C(=O)NCCc1ccc(O)cc1,Active,–
Cc1ncsc1/C=C/C(=O)N1CCC(c2ccccc2)CC1,inactive,–
COc1cc(OC)c(/C=C/C(=O)NCCc2ccccc2)c(OC)c1,inactive,–
COc1ccc(/C=C/C(=O)NCCc2ccccc2)c(OC)c1OC,inactive,–

Structure (SMILES),inhibition (Peritoneal macrophage [1]),other results
COc1cc(COc2cc(/C=C/C(=O)NCCc3ccccc3)ccc2OC)cc(OC)c1,inactive,–
Cc1ncsc1/C=C/C(=O)N[C@@H](Cc1ccc(O)cc1)C(=O)OC(C)(C)C,–,inhibition (Mus musculus [2]): Active; inhibition (Mus musculus [10]): Active; inhibition at 10 µM (Peritoneal macrophage [9]): 82.6%; inhibition (Mus musculus [3]): Active; inhibition (Mus musculus [4]): Active; inhibition (Mus musculus [5]): Active; inhibition (Mus musculus [6]): Active; Activity (Mus musculus [11]): Active; Activity (Mus musculus [12]): Active; Activity (Mus musculus [13]): Active; Activity (Mus musculus [14]): Active; Activity (Mus musculus [15]): Active; Activity [16]: inactive; inhibition (Mus musculus [17]): Active; Activity (Mus musculus [18]): Active; IC50 (Peritoneal macrophage [7]): 2.05 µM; inhibition (Peritoneal macrophage [7]): Dose-dependent effect; inhibition (Mus musculus [8]): Active; Activity (Mus musculus [19]): Active
COc1ccc(/C=C/C(=O)NCCc2ccccc2)cc1OC,Active,–
CCCCCCCCCCNC(=O)/C=C/c1scnc1C,inactive,–
Cc1ncsc1/C=C/C(=O)N[C@@H](Cc1ccccc1)C(=O)O,inactive,–
O=C(/C=C/c1ccc(C(F)(F)F)cc1)NCCc1ccccc1,inactive,–
COc1cc(OC)c(OC)cc1/C=C/C(=O)NCCc1ccccc1,inactive,–
COc1ccc(/C=C/C(=O)NCCc2ccccc2)cc1,Active,–
COc1cccc(/C=C/C(=O)NCCc2ccccc2)c1OC,inactive,–
Cc1ccc(/C=C/C(=O)NCCc2ccccc2)s1,Active,–
COc1cc(/C=C/C(=O)NCCc2ccccc2)ccc1OCc1ccccc1,Active,–
Cc1ncsc1/C=C/C(=O)N[C@@H](Cc1ccc(O)cc1)C(=O)O,inactive,–
CCCCCCCCNC(=O)/C=C/c1scnc1C,inactive,–
COc1cc(/C=C/C(=O)NCCc2ccccc2)cc(Br)c1O,Active,–
Cc1ncsc1/C=C/C(=O)NCCCc1ccccc1,inactive,–
COc1cc(/C=C/C(=O)NCCc2ccccc2)cc(OC)c1OC,Active,–
CCCCCCCNC(=O)/C=C/c1scnc1C,inactive,–
Cc1ncsc1/C=C/C(=O)N[C@@H](Cc1ccccc1)C(=O)OC(C)(C)C,–,inhibition at 10 µM (Peritoneal macrophage [9]): 68.7%
Cc1ncsc1/C=C/C(=O)NCCCCc1ccccc1,inactive,–
COc1cc(/C=C/C(=O)NCCc2ccccc2)ccc1OCc1ccc(C)cc1,Active,–
COc1ccc2cc(CCNC(=O)/C=C/c3scnc3C)[nH]c2c1,inactive,–
